Data published in ChEMBL document CHEMBL1671665, “Effect of beta-1,6-glucan inhibitors on the invasion process of Candida albicans: potential mechanism of their in vivo efficacy” (Antimicrob Agents Chemother, 2009).
Converted amounts (≈) assume the structure as drawn. The source made the active and inactive calls. The rule behind the calls is not given here.

Assays:
Saccharomyces cerevisiae [1] = assay: Antifungal activity against Saccharomyces cerevisiae AY-10c expressing ScKRE6 gene by microdilution method; format: functional
Saccharomyces cerevisiae [2] = assay: Antifungal activity against Saccharomyces cerevisiae CY-1a expressing ScKRE6 gene by microdilution method; format: functional
Saccharomyces cerevisiae [3] = assay: Antifungal activity against Saccharomyces cerevisiae CY-4a expressing ScKRE6-CaKRE6 gene by microdilution method; format: functional
Candida albicans [4] = assay: Antifungal activity against Candida albicans ATCC 24433 in Lee's media by microdilution method; format: functional
Procedure, shortened: (§1)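 Broth microdilution per NCCLS at 30°C, inoculum 1 × 10³ to 3 × 10⁴ cells/ml. Medium was MEM, SDB, YNB, Spider or Lee's, all without Alamar Blue. End point MIC-2: 50% drop in OD600 against drug-free control. RPMI run used MOPS-buffered RPMI with Alamar Blue read at 570 nm. Duplicates.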

Candida albicans [5] = assay: Antifungal activity against Candida albicans ATCC 24433 in RPMI media by microdilution method; format: functional
Procedure, shortened: (§2)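 Broth microdilution per NCCLS M27-A2 in MOPS-buffered RPMI with Alamar Blue, incubated at 30°C. Starting inoculum 1 × 10³ to 3 × 10⁴ cells/ml. End point MIC-2: 50% reduction in A570 against drug-free control. Duplicate runs, repeated on another day if they disagreed.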

Candida albicans [6] = assay: Antifungal activity against Candida albicans ATCC 24433 in YNB media by microdilution method; format: functional; procedure, shortened: as §1
Candida albicans [7] = assay: Antifungal activity against Candida albicans ATCC 90028 by microdilution method; format: functional; procedure, shortened: as §2
Candida albicans [8] = assay: Antifungal activity against Candida albicans ATCC 24433 by microdilution method; format: functional; procedure, shortened: as §2
Candida albicans [9] = assay: Antifungal activity against Candida albicans ATCC 24433 in MEM media by microdilution method; format: functional; procedure, shortened: as §1
Candida albicans [10] = assay: Antifungal activity against Candida albicans ATCC 24433 in Spider media by microdilution method; format: functional; procedure, shortened: as §1
Nakaseomyces glabratus [11] = assay: Antifungal activity against Candida glabrata ATCC 48435 by microdilution method; format: functional; procedure, shortened: as §2
Candida albicans [12] = assay: Antifungal activity against Candida albicans ATCC 24433 in SDB media by microdilution method; format: functional; procedure, shortened: as §1
Saccharomyces cerevisiae [13] = assay: Antifungal activity against Saccharomyces cerevisiae CY-3a expressing ScKRE6-CaSKN2 gene by microdilution method; format: functional
Saccharomyces cerevisiae [14] = assay: Antifungal activity against Saccharomyces cerevisiae CY-5a expressing ScKRE6-CaSKN1 gene by microdilution method; format: functional
Candida albicans [15] = assay: Antifungal activity against Candida albicans ATCC 90028 assessed as absence of outer layer of the cell wall at 1 ug/ml after 6 hrs by TEM; format: functional, organism-based
Procedure, shortened: (§3)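 Budding yeast at 1 × 10³ cells/ml exposed to drug in MOPS-buffered RPMI for 6 h with shaking (legend gives 30°C). Cells fixed in 3% glutaraldehyde/0.1 M phosphate for 2 h. For mannan: stained 30 min with 10 μg/ml fluorescein–concanavalin A, fluorescence microscopy. For TEM: 2% OsO4 postfix, Spurr's resin, uranyl acetate/lead citrate stained sections.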

Pichia kudriavzevii [16] = assay: Antifungal activity against Candida krusei ATCC 44507 by microdilution method; format: functional; procedure, shortened: as §2
Candida albicans [17] = assay: Antifungal activity against Candida albicans ATCC 90028 assessed as inhibition of hyphal elongation at 0.25 ug/ml in HFM-7 medium using crystal violet stain by light microscopy; format: functional, organism-based
Nakaseomyces glabratus [18] = assay: Antifungal activity against Candida glabrata ATCC 48435 infected in Slc::ddY mouse assessed as survival rate at 10 mg/kg, po tid administered 1 hr post infection for 1 day measured on day 14; format: functional
Procedure, shortened: (§4)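 Five-week-old female Slc:ddY mice, made neutropenic with cyclophosphamide 200 mg/kg ip 4 days before and 1 day after infection. SDA-grown cells in 0.1% Tween 80 saline were injected into the tail vein: C. albicans 2.6 × 10⁴ cells, C. glabrata 2.4 × 10⁸ cells. Oral dosing at 1, 4 and 7 h post-infection. Controls got 5% glucose with 1% lactic acid. 10 mice/group; mortality followed 14 or 30 days.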

Pichia kudriavzevii [19] = assay: Antifungal activity against Candida krusei ATCC 44507 assessed as inhibition of adherence of fungal cell to human A549 cells; format: functional, organism-based
Procedure, shortened: (§5)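 Yeast pretreated with drug in MOPS-buffered RPMI at 30°C overnight without shaking. 100 or 200 cells in DPBS overlaid on confluent A549 monolayers (DMEM/10% FBS), 45 min at 37°C, 5% CO2. Washed, covered with SDA, colonies counted after 48 h at 30°C. Percent reduction of adherence; triplicate, mean ± SD.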

Candida albicans [20] = assay: Antifungal activity against Candida albicans ATCC 90028 infected in Slc::ddY mouse assessed as survival rate at 10 mg/kg, po tid administered 1 hr post infection for 1 day measured on day 30; conditions: ATCC 90028, po
Candida albicans [21] = assay: Antifungal activity against Candida albicans ATCC 90028 assessed as inhibition of hyphal elongation at 0.25 ug/ml in Lee's medium using crystal violet stain by light microscopy; format: functional, organism-based
Candida albicans [22] = assay: Inhibition of beta-1.6-glucan synthesis in Candida albicans ATCC 90028 assessed as [14C] glucose incorporation after 3 hrs; format: functional, organism-based
Procedure, shortened: (§6)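 Exponential cells suspended in RPMI 1640 (A595 about 0.6) with drug and [14C]glucose, 3 h at 30°C with occasional shaking. Cells extracted with 3% NaOH at 80°C for 1 h; mannan precipitated with Fehling's reagent. Insoluble fraction digested overnight with Zymolyase to separate β-1,6-glucan. Percent change in incorporated radioactivity against control.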

Pichia kudriavzevii [23] = assay: Inhibition of beta-1.6-glucan synthesis in Candida krusei ATCC 44507 assessed as [14C] glucose incorporation after 3 hrs; format: functional, organism-based; procedure, shortened: as §6
Candida albicans [24] = assay: Antifungal activity against Candida albicans ATCC 90028 infected in reconstituted human vaginal epithelium tissue assessed as inhibition of fungal cell invasion in to the tissue at 1 ug/ml using […] and methylene blue stain by light microscopy; format: functional, organism-based
Procedure, shortened: (§7)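 RHVE (A431 keratinocytes) infected with 2 × 10⁶ ATCC 90028 cells that had been pretreated with drug. Drug also added to the maintenance medium. After 24 h at 37°C, 5% CO2, tissue fixed in formaldehyde; semithin sections stained with […]/methylene blue and examined by light microscopy.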

Nakaseomyces glabratus [25] = assay: Antifungal activity against Candida glabrata ATCC 48435 assessed as inhibition of adherence of fungal cell to human A549 cells; format: functional, organism-based; procedure, shortened: as §5
Candida albicans [26] = assay: Antifungal activity against Candida albicans ATCC 90028 assessed as degradation of mannan layer of the cell wall at 1 ug/ml after 6 hrs using fluorescein-conjugated concanavalin A stain by fluorescent microscopy; format: functional, organism-based; procedure, shortened: as §3
Candida albicans [27] = assay: Inhibition of beta-1.6-glucan synthesis in Candida albicans ATCC 90028 assessed as [14C] glucose incorporation at 0.063 ug/ml after 3 hrs; format: functional, organism-based; procedure, shortened: as §6
Nakaseomyces glabratus [28] = assay: Antifungal activity against Candida glabrata ATCC 48435 infected in Slc::ddY mouse assessed as survival rate at 3.3 mg/kg, po tid administered 1 hr post infection for 1 day measured on day 14; format: functional; procedure, shortened: as §4
[29] = Cmax in Slc::ddY mouse at 10 mg/kg, po tid administered 1 hr post infection for 1 day; format: ADME, organism-based; set-up: dose 10 mg/kg, route oral; conditions: in vivo
Candida albicans [30] = assay: Antifungal activity against Candida albicans ATCC 90028 infected in reconstituted human vaginal epithelium tissue assessed as inhibition of fungal cell invasion in to the tissue at 0.25 ug/ml using […] and methylene blue stain by light microscopy; format: functional, organism-based; procedure, shortened: as §7
Nakaseomyces glabratus [31] = assay: Inhibition of beta-1.6-glucan synthesis in Candida glabrata ATCC 48435 assessed as [14C] glucose incorporation after 3 hrs; format: functional, organism-based; procedure, shortened: as §6
[32] = Half life in Slc::ddY mouse at 10 mg/kg, po tid administered 1 hr post infection for 1 day; format: ADME, organism-based; set-up: dose 10 mg/kg, route oral; conditions: in vivo
Candida albicans [33] = assay: Antifungal activity against Candida albicans ATCC 90028 assessed as inhibition of hyphal elongation at 0.25 ug/ml in Spider medium using crystal violet stain by light microscopy; format: functional, organism-based
Candida albicans [34] = assay: Antifungal activity against Candida albicans ATCC 90028 assessed as inhibition of adherence of fungal cell to human A549 cells; format: functional, organism-based; procedure, shortened: as §5
Candida albicans [35] = assay: Antifungal activity against Candida albicans ATCC 90028 assessed as degradation of mannan layer of the cell wall at >0.25 ug/ml after 6 hrs using fluorescein-conjugated concanavalin A stain by fluorescent microscopy; format: functional, organism-based; procedure, shortened: as §3

| Structure (SMILES) | MIC (Saccharomyces cerevisiae [1]) [mg/L] | MIC (Saccharomyces cerevisiae [2]) [mg/L] | MIC (Saccharomyces cerevisiae [3]) [mg/L] | MIC (Candida albicans [4]) [mg/L] | MIC (Candida albicans [5]) [mg/L] | MIC (Candida albicans [6]) [mg/L] | MIC (Candida albicans [7]) [mg/L] | MIC (Candida albicans [8]) [mg/L] | MIC (Candida albicans [9]) [mg/L] | MIC (Candida albicans [10]) [mg/L] | MIC (Nakaseomyces glabratus [11]) [mg/L] | MIC (Candida albicans [12]) [mg/L] | MIC (Saccharomyces cerevisiae [13]) [mg/L] | MIC (Saccharomyces cerevisiae [14]) [mg/L] | MIC (Pichia kudriavzevii [16]) [mg/L] | also measured |
| --- | --- | --- | --- | --- | --- | --- | --- | --- | --- | --- | --- | --- | --- | --- | --- | --- |
| Cc1c(-c2ccccc2)c(N2CC[C@H](N(C)C)C2)n2c(nc3ccccc32)c1C#N | 0.125 (≈ 0.316 µM) | 0.125 (≈ 0.316 µM) | 0.125 (≈ 0.316 µM) | 0.125 (≈ 0.316 µM) | > 16 | 16 (≈ 40.5 µM) | > 32 | > 32 | > 16 | 0.063 (≈ 0.159 µM) | 0.016 (≈ 0.0405 µM) | 2 (≈ 5.06 µM) | 0.125 (≈ 0.316 µM) | 0.25 (≈ 0.632 µM) | 0.25 (≈ 0.632 µM) | Activity (Candida albicans [15]): Active |
| CCc1c(C)c(C#N)c2nc3ccccc3n2c1NCCN(CC)CC | 8 (≈ 22.9 µM) | 8 (≈ 22.9 µM) | 16 (≈ 45.8 µM) | – | – | – | 16 (≈ 45.8 µM) | 8 (≈ 22.9 µM) | – | – | 1 (≈ 2.86 µM) | – | 8 (≈ 22.9 µM) | 16 (≈ 45.8 µM) | 16 (≈ 45.8 µM) | – |
| Cc1c(-c2ccccc2)c(N2CC[C@H](N(C)C)C2)n2c(nc3ncccc32)c1C#N | 0.25 (≈ 0.631 µM) | 0.5 (≈ 1.26 µM) | 0.25 (≈ 0.631 µM) | 0.125 (≈ 0.315 µM) | > 16 | 16 (≈ 40.4 µM) | > 32 | > 32 | > 16 | 0.125 (≈ 0.315 µM) | 0.125 (≈ 0.315 µM) | 4 (≈ 10.1 µM) | 0.25 (≈ 0.631 µM) | 0.25 (≈ 0.631 µM) | 0.5 (≈ 1.26 µM) | Activity (Candida albicans [17]): Active; survival at 10 mg/kg (Nakaseomyces glabratus [18]): 100%; Activity (Pichia kudriavzevii [19]): Active; survival at 10 mg/kg (Candida albicans [20]): 50%; Activity (Candida albicans [21]): Active; inhibition (Candida albicans [22]): Active; inhibition (Pichia kudriavzevii [23]): Active; Activity (Candida albicans [24]): Active; Activity (Nakaseomyces glabratus [25]): Active; Activity (Candida albicans [26]): Active; inhibition (Candida albicans [27]): Active; survival at 3.3 mg/kg (Nakaseomyces glabratus [28]): 90%; Cmax [29]: 0.71 µg/mL; Activity (Candida albicans [30]): Active; inhibition (Nakaseomyces glabratus [31]): Active; half-life [32]: 4.4 h; Activity (Candida albicans [33]): Active; Activity (Candida albicans [34]): Active; Activity (Candida albicans [35]): Active |
